Compound activity: PubChem BioAssay, Johns Hopkins Ion Channel Center
Shown are actives, neighbours in structure and some others; about 3.5% of the full set was active somewhere.
MrgX1 antagonist = human MrgX1 receptor antagonism, primary screen | Q96LB2 | MRGX1-HEK293 calcium flux, Fluo-4, BAM8-22 antagonism; stronger effect = lower value | B-score at 10 µM | 1.3% of 310,000 active | AID 588676;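 active means calcium-response B-score plate-corrected more than 3 library SD below zero, starting fluorescence within 5 deviations, no agonist response on first addition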;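 further: peak minus trough fluorescence over baseline after final BAM8-22 challenge near maximal dose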
Target sequence (Q96LB2 whole entry, looked up): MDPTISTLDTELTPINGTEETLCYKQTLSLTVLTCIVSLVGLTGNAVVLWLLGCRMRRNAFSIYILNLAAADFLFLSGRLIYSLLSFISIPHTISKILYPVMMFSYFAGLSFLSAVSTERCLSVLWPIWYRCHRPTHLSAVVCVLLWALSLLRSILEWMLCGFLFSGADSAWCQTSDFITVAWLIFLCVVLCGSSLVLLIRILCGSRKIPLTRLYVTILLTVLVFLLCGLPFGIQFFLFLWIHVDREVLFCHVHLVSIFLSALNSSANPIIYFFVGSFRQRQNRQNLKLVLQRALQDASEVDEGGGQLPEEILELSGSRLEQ
RGS4 act = RGS4 potentiation or activation; HEK293 M3R/inducible RGS4, carbachol calcium flux Fluo4; stronger effect = lower value; B-score at 10 µM; 0.92% of 310,000 active; AID 463111;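 active means B-score of the integrated calcium signal more than 4 SD below the library mean, with starting fluorescence not abnormally high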;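 further: negative B-score means reduced calcium response which marks RGS4 activation or potentiation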
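Detection: kinetic calcium fluorescence imaging with Fluo4-AM dye, 2 µM / Material: HEK293 cells with stable M3R and inducible RGS4 / Schedule: recording 10 s baseline at 1 Hz, 100 s post-agonist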
MrgX1 ag = activates human MrgX1 receptor signaling; MrgX1-HEK293 cells, Fluo-4 calcium fluorescence, agonist mode; stronger effect = higher value; B-score at 10 µM; 0.44% of 310,000 active; Q96LB2;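 active means calcium response B-score plate-corrected fluorescence ratio at least 3 library SD, with starting fluorescence B-score inside 5 SD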
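Material: HEK293 cells stably expressing human MrgX1 receptor | Quantity: 15,000 cells per well | Times: Cells plated overnight, dye loaded 0.5 h 37 °C, 0.5 h room temperature | Measured by: Kinetic Fluo-4 NW fluorescence of intracellular calcium | Control set: Positive and negative controls per plate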
MrgX1 allo act = human MrgX1 positive allosteric modulation, primary screen. Q96LB2. MrgX1-HEK293, Fluo-4 calcium flux, FDSS; stronger effect = higher value. B-score at 10 µM. 0.63% of 310,000 active. AID 588675;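 active means plate-corrected calcium response at least 3 library SD above typical, normal starting fluorescence, not activating the receptor alone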;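 further: compound read alongside a low EC10 to EC30 dose of BAM8-22 agonist; peak minus trough fluorescence over baseline measured at the second addition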
RGS4 inh = inhibitors of human RGS4; 0.45% of 310,000 active; AID 463165; HEK293 M3R/RGS4 inducible, Fluo-4 calcium flux; stronger effect = higher value; triggered by carbachol at its EC20; B-score at 10 µM; P49798;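 active means B-score, a plate-corrected calcium signal, over three deviations above library mean, with baseline fluorescence within five deviations of library mean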;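 further: RGS4 expression induced by doxycycline in cells with stable M3 receptor; B-score is computed from the integrated fluorescence ratio over baseline after carbachol; higher B-score means a larger calcium signal and so more RGS4 inhibition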
Target sequence (P49798 whole entry, looked up): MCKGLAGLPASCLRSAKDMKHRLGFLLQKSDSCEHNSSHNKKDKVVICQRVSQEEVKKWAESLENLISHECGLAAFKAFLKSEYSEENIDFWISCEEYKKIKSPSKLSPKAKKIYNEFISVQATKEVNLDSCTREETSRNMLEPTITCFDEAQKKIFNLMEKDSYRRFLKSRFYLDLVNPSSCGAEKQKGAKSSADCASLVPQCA
MrgX1 ant reconf = reconfirmed antagonist of human MrgX1 receptor signaling; 19% of 2,300 active; remaining BAM8-22 calcium response % of control (stronger effect = lower value), % at 10 µM; shares compounds with MrgX1 antagonist; MrgX1-HEK293, BAM8-22 calcium flux, Fluo-4; stronger effect = lower value;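 active means remaining agonist calcium response no higher than 100% minus 3 SD of agonist-only control wells, with starting fluorescence near control levels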;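 further: agonist BAM8-22 given at a near maximal EC90 to ECmax level; peak minus minimum fluorescence divided by baseline after agonist addition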
HEK293 Ca flux = counter-screen for MrgX1 antagonists: effect in parental HEK293 cells | shares compounds with MrgX1 antagonist | Fluo-4 calcium fluorescence, FDSS | fluorescence ratio F(max-min)/F0 at 10 µM | 2% of 4,000 active;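 active means duplicate-averaged calcium fluorescence ratio at least three times the standard deviation of buffer wells, a nonspecific response in parental cells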
HEK293 Ca counter = activity in parental HEK293 cells without MrgX1; shares compounds with MrgX1 antagonist; parental HEK293 calcium flux, Fluo-4 fluorescence ratio; stronger effect = higher value; AID 624114; 0.4% of 4,000 active; fluorescence ratio F(max-min)/F0 at 10 µM;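 active means calcium fluorescence ratio, averaged over duplicates, at least 3 SD of the buffer-well ratio, meaning a nonspecific response in receptor-free cells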;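 further: untransfected parental HEK293 lacking MrgX1 used as counterscreen for MrgX1 allosteric activators; fluorescence change taken during the second addition on a kinetic imager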
HEK293 Ca cntr2 = MrgX1 activator counter-screen hit in parental HEK293 cells; fluorescence ratio F(max-min)/F0 at 10 µM; 8.7% of 4,000 active; Fluo-4 calcium fluorescence (FDSS); stronger effect = higher value; AID 624115; shares compounds with MrgX1 antagonist;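 active means calcium fluorescence ratio at least three times the spread of buffer wells, meaning a non-specific response in parental cells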
Numbers stand for hits; - = inactive; . = not tested or not shown; ! = not confirmed by another sample.

SMILES	MrgX1 antagonist	RGS4 act	MrgX1 ag	MrgX1 allo act	RGS4 inh	MrgX1 ant reconf	HEK293 Ca flux	HEK293 Ca counter	HEK293 Ca cntr2
CCOC(=O)c1cnc2ccc(C(=O)OC)cc2c1NCCN1CCOCC1	-	-	-	-	-	.	.	.	.
COc1cccc(C(=O)N2CCN(C(=O)c3cccc4ccccc34)CC2)c1OC	-4.9	-	-	-	-	85%	-	-	-
O=C(CCc1c[nH]c2ccccc12)NC(Cc1ccccc1)C(=O)O (configuration not stated)	-	-	-	-	-	.	.	.	.
Cc1ccc(NC(=O)COC(=O)Cc2ccsc2)cc1S(=O)(=O)N1CCOCC1	-5.4	-	-	-	-	-	-	-	-
COc1ccc(-n2nnnc2SCC(=O)c2cccc(OC)c2)cc1	-4.6	-	-	-	-	-	-	-	-
FC(F)Oc1ccc(NC(=S)NCc2cccnc2)cc1	-6.2	-	-	-	-	83%	-	-	-
COc1ccc(-n2c(Cc3cccn3C)nnc2SCC(=O)Nc2ccc(C)c(Cl)c2)cc1	-4.8	-	-	-	-	-	-	-	-
COc1ccc(CNC(=O)OCCN2CCN(Cc3ccccc3)CCC2=O)cc1	-4.9	-	-	-	-	-	-	-	-
NC1=NC[C@@H](Cc2ccc(O)cc2)N1CCc1cccc2ccccc12	-	-	-	-	-	.	.	.	.
CCN(C(=S)Nc1ccc(Oc2ccccc2)cc1)c1ccccc1	-	-	-	-	-	.	.	.	.
Cc1ccc(N(CC(=O)NCc2ccc3c(c2)OCO3)S(=O)(=O)c2c(C)noc2C)cc1	-	-	-	-	-	.	.	.	.
O=C(CCc1nc2ccccc2c(=O)[nH]1)N1CCN(S(=O)(=O)c2ccc(Cl)c(C(F)(F)F)c2)CC1	-	-	-	-	-	.	.	.	.
COc1ccc(-n2c(O)c(C=Nc3ccccc3)c3ccccc3c2=O)cc1	-	-	-	-	-	.	.	.	.
O=C(Nc1ccc2nc3ccccc3nc2c1)c1ccccc1	-	-	-	-	-	.	.	.	.
Nc1c(C(=O)Nc2ccccc2F)sc2nc(-c3cccnc3)ccc12	-	-	-	-	-	.	.	.	.
Cc1cc(C(=O)CSc2nc3ccccc3[nH]2)c(C)n1CC1CCCO1 (configuration not stated)	-8.1	-	-	-	-	9.7%	-	-	-
CCCNC(=O)c1ccc2nc(-c3ccccc3)c(-c3ccccc3)nc2c1	-5.3	-	-	-	-	-	-	-	-
Cc1ccc(NC(=O)c2ccccc2)cc1	-4.7	-	-	-	-	-	-	-	-
Cc1ccccc1C(=O)N1CCC(C(=O)Nc2ccc(S(=O)(=O)N3CCCCC3)cc2)CC1	-	-	-	-	-	.	.	.	.
COc1ccc(C(CC(=O)c2ccc(C)cc2)Nc2ccc([N+](=O)[O-])cc2)cc1 (configuration not stated)	-	-	-	-	-	.	.	.	.
CS(=O)(=O)N(CC(=O)Nc1ccc(CC#N)cc1)c1ccc(C23CC4CC(CC(C4)C2)C3)cc1	-	-	-	-	-	.	.	.	.
NC(N)=Nc1nc2ccc(Cl)cc2c(=O)[nH]1	-	-	-	-	-	.	.	.	.
Cc1cc(C)cc(NC(=O)c2cc(S(=O)(=O)N3CCCC3)cn2C)c1	-6.9	-	-	-	-	-	-	-	-
O=C(NCCC1=CCCCC1)N[C@@H](Cc1ccccc1)C(=O)O	-9.7	-	-	-	-	-	-	-	-
CCCn1c(N2CCN(C(=O)N3CCCCC3)CC2)nc2ccccc21	-6.2	-	-	-	-	-	-	-	-
SMILES	MrgX1 antagonist	RGS4 act	MrgX1 ag	MrgX1 allo act	RGS4 inh	MrgX1 ant reconf	HEK293 Ca flux	HEK293 Ca counter	HEK293 Ca cntr2
COC(=O)c1sc(NC(=O)C(C)C)c(C(=O)OC)c1C	-	-	-	-	-	.	.	.	.
Cc1ccc(-n2ccnc(SCC(=O)NCCc3ccccc3)c2=O)cc1F	-4.6	-	-	-	-	-	-	-	-
Fc1cccc(Cc2noc(CN3CCSCC3)n2)c1	-	-	-	-	-	.	.	.	.
COCC(=O)n1nc(-c2ccc(Cl)cc2)nc1NCc1ccc(F)cc1	-4.9	-	-	-	-	81%	-	-	-
COc1ccc(NC(=O)CN2CCN(c3ccc(F)cc3)CC2)cc1	-	-	-	-	-	.	.	.	.
Cc1nn(C)cc1CNC(=O)c1cnn2c(C(F)F)cc(C3CC3)nc12	-4.7	-	-	-	-	-	-	-	-
CCOC(=O)c1oc2ccccc2c1CSc1nnnn1-c1ccc(OC)cc1	-7.1	-	-	-	-	-	-	-	-
O=C(Nc1cccc(Br)c1)c1ccc(Cl)c(S(=O)(=O)N2CCOCC2)c1	-4.7	-	-	-	-	80%	-	-	-
CSc1ccc(CN2CCN(CC=C(C)C)C(CCO)C2)cc1 (configuration not stated)	-	-	-	-	-	.	.	.	.
O=C(N1CCOCC1)N1CCN(C(c2ccccc2)c2ccccc2)CC1	-	-	-	-	-	.	.	.	.
COc1ccc(OC)c(NC(=O)Nc2cccc3ccccc23)c1	-4.6	-	-	-	-	-	-	-	-
CCn1nnc2cc(C(=O)Nc3cc(OC)cc(OC)c3)ccc21	-8.7	-	-	-	-	-	-	-	-
Cc1ccnc(N2C(=O)CSC2c2ccc(Cl)cc2)c1 (configuration not stated)	-	-	-	-	-	.	.	.	.
Cc1ccc2[nH]c3c(NCc4ccccc4)ncnc3c2c1	-7.4	-	-	-	-	-	-	-	-
O=[N+]([O-])c1ccc(N2N=C(c3ccccc3)CC2c2ccccc2O)cc1 (configuration not stated)	-16	-9.35	-	-	-	-	0.562	-	-
Cc1cc2c(NC(=O)Nc3ccc(C(C)(C)C)cc3)cccc2nn1	-6.9	-	-	-	-	78%	-	-	-
COC(=O)c1ccccc1NC(=O)CSc1n[nH]c(-c2ccco2)n1	-	-	-	-	-	.	.	.	.
Cc1ccccc1OCC(O)Cn1c(=N)n(CCN2CCOCC2)c2ccccc21 (configuration not stated)	-8.5!	-	-	-	-	-	-	-	-
CN(CC(=O)Nc1c(Cl)cccc1Cl)C(=O)c1ccc2nc[nH]c2c1	-7.1	-	-	-	-	73%	-	-	-
CCOC(=O)C1CCN(C(=O)CN(c2ccc3c(c2)OCCO3)S(=O)(=O)c2ccccc2)CC1	-	-	-	-	-	.	.	.	.
C=CCOc1ccccc1CN1CCC(n2nccc2NC(=O)c2ccccc2)CC1	-	-	-	-	-	.	.	.	.
C=CCn1c(Cc2cccs2)nnc1SCC(=O)NC1CC1	-8.8	-	-	-	-	-	-	-	-
